Assay [1] deals with Blood. Description: Inhibition of A23187-induced TBX2 release in Sprague-Dawley rat whole blood. In kind it is functional, tissue-based. The gist of the method:
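Rat whole blood is stimulated with calcium ionophore A23187, and thromboxane B2 is the read-out (cPLA2α- and COX-1-dependent). IC50 is taken from at least two runs, each run the mean of triplicate assays.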

For assay [2], the system named is MC9. Description: Inhibition of arachidonic acid-induced PGF2-alpha release in mouse MC9 cells at 1.0 uM.
Assay [3] relates to MC9. Description: Inhibition of IgE-specific antigen-induced PGF2-alpha release in mouse MC9 cells at 1.0 uM.
Assay [4] has as its system MC9. Description: Inhibition of IgE-specific antigen-induced LBT4 release in mouse MC9 cells at 1.0 uM.
Assay [5] has as its target T1, Cytosolic phospholipase A2 (Homo sapiens, UniProt P47712).
T1 sequence (P47712 whole entry): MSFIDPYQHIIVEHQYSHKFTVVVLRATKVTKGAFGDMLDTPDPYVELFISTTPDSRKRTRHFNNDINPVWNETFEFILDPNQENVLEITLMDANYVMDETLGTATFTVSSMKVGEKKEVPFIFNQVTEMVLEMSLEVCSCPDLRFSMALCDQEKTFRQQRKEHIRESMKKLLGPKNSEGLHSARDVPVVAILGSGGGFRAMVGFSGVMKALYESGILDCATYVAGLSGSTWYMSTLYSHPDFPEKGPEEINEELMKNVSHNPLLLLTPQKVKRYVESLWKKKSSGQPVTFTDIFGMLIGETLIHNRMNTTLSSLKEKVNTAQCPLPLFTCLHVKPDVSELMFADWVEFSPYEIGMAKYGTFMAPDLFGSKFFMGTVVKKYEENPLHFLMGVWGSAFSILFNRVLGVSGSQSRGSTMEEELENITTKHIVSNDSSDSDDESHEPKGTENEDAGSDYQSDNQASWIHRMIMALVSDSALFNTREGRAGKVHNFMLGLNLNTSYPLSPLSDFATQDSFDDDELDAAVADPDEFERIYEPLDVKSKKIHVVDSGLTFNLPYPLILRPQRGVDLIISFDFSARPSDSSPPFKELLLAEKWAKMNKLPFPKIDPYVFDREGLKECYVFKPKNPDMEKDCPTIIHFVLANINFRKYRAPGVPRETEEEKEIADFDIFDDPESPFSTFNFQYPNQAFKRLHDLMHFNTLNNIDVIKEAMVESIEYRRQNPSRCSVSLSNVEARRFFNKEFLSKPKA
Put plainly: Inhibition of human cytosolic PLA2alpha by GLU micelle assay. The gist of the method: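 Purified human cPLA2α with the substrate 7-hydroxycoumarinyl-γ-linolenate (GLU), presented in micelles containing a high concentration of detergent and lipid. IC50 is taken from at least two runs, each run the mean of duplicate assays.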

The subject of assay [6] is Blood. Put plainly: Inhibition of A23187-induced TBX2 release in human whole blood at 10 uM. The class given is functional.

In general, pIC50 refers to the IC50 on a negative log10 scale, so that one unit is a factor of ten. A higher pIC50 goes with a low IC50. One may read the inhibition as the change of the read-out against control, counted positive when it falls.

pIC50: −log10 of the molar value.

`O=C(O)c1ccc(OCCc2c(CCNS(=O)(=O)CCn3cnnn3)n(C(c3ccccc3)c3ccccc3)c3ccc(Cl)cc23)cc1`: the pIC50 with Blood [1] was 5.25; in assay [5], 6.33. Also, the inhibition at 1 µM was -5% in the assay on MC9 [2], 19% with MC9 [3] and 59% with MC9 [4]. For the same compound, the inhibition at 10 µM in the assay with Blood [6] is less than 25%.

(Values after ChEMBL document CHEMBL1140903, “Reactions of functionalized sulfonamides: application to lowering the lipophilicity of cytosolic phospholipase A2alpha inhibitors” (J Med Chem, 2009).)
